Active and inactive are the calls of the source. The rule behind the calls is not given here.
Legend:
[1] = target: T1, Bromodomain-containing protein 4 (Homo sapiens, UniProt O60885); assay: Displacement of fluorescein-labeled MS574 from recombinant human BRD4 BrD1 after 1 hr by fluorescence anisotropy assay
In short: (§1)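 Competition fluorescence anisotropy with His-tag-removed recombinant bromodomain (Ni-IDA purified, thrombin cleaved) at 0.25–1 µM, chosen so that 50–80% of probe is bound. FITC-labeled probe at 80 nM (≤2Kd), unlabeled ligand titrated, in PBS pH 7.4, read after 1 h at 25 °C. IC50 from curve fit, converted to Ki with the Nikolovska-Coleska correction to Cheng-Prusoff (one-site competitive). The resolvable Ki is limited by the probe Kd.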

[2] = target: T1, Bromodomain-containing protein 4; assay: Displacement of fluorescein-labeled MS574 from recombinant human BRD4 BrD2 after 1 hr by fluorescence anisotropy assay; in short: as §1
[3] = target: SWI/SNF-related matrix-associated actin-dependent regulator of chromatin subfamily A member 4 (Homo sapiens, UniProt P51532); assay: Displacement of fluorescein-labeled MS239 from recombinant human SMARCA4 bromodomain after 1 hr by fluorescence anisotropy assay; in short: as §1
[4] = target: Bromodomain-containing protein 4 (Mus musculus) (UniProt Q9ESU6); assay: (§2) Inhibition of BRD4 in LPS-stimulated mouse RAW264.7 cells assessed as inhibition of NF-kappaB-mediated IL-6 expression preincubated for 30 mins followed by LPS stimulation measured after 24 hrs by ELISA; format: cell-based
In short: (§3)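 RAW264.7 cells grown in DMEM/10% FBS at 37 °C, 5% CO2, plated at 3 × 10^5 cells/mL, pretreated with inhibitor for 30 min. Medium was then replaced with LPS (1 µg/mL) plus inhibitor for 24 h. Compounds were diluted from DMSO to 0.28–50000 nM, final DMSO 0.05% (v/v). Supernatant IL-6 was measured by mouse ELISA read at 570 nm.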

[5] = target: T2, Bromodomain-containing protein 4 (Mus musculus, UniProt Q9ESU6); assay: as §2; format: cell-based; in short: as §3
[6] = target: Bromodomain-containing protein 4 (Mus musculus) (UniProt Q9ESU6); assay: (§4) Inhibition of BRD4 in LPS-stimulated mouse RAW264.7 cells assessed as inhibition of NF-kappaB-mediated nitric oxide production preincubated for 30 mins followed by LPS stimulation measured after 24 hrs by spectrophotometric analysis; format: cell-based
In short: (§5)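 RAW264.7 cells in DMEM/10% FBS, plated at 3 × 10^5 cells/mL, pretreated with inhibitor 30 min, then LPS (1 µg/mL) plus inhibitor for 24 h. Inhibitor concentrations 0.28–50000 nM from DMSO stock, final DMSO 0.05% (v/v). Nitrite in the supernatant was measured spectrophotometrically at 520 nm.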

[7] = target: T2, Bromodomain-containing protein 4; assay: as §4; format: cell-based; in short: as §5
[8] = target: T3, Bromodomain-containing protein 7 (Homo sapiens, UniProt Q9NPI1); assay: Displacement of fluorescein-labeled MS226 from recombinant human BRD7 after 1 hr by fluorescence anisotropy assay; in short: as §1
T3 sequence (Q9NPI1 whole entry): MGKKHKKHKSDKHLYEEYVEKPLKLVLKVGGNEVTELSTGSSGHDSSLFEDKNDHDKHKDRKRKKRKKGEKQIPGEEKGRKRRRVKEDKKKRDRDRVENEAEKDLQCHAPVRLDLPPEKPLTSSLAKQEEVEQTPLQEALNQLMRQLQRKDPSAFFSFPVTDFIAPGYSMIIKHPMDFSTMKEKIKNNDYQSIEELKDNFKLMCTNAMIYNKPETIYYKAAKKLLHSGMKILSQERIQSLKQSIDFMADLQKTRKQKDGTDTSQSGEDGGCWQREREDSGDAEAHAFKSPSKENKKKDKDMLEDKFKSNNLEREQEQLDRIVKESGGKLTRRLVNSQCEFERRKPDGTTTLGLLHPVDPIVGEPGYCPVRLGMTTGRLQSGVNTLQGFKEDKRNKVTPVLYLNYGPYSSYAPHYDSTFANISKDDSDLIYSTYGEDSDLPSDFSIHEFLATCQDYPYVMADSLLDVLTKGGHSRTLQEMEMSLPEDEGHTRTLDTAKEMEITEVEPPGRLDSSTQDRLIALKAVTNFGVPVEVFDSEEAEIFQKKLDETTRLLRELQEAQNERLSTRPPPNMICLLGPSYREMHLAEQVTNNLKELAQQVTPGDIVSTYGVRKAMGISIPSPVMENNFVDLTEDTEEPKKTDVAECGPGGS

[9] = target: T4, Bromodomain-containing protein 3 (Homo sapiens, UniProt Q15059); assay: Displacement of fluorescein-labeled MS574 from recombinant human BRD3 BrD1 after 1 hr by fluorescence anisotropy assay; in short: as §1
[10] = target: T4, Bromodomain-containing protein 3; assay: Displacement of fluorescein-labeled MS574 from recombinant human BRD3 BrD2 after 1 hr by fluorescence anisotropy assay; in short: as §1
CREB-binding protein = CREB-binding protein (Homo sapiens, UniProt Q92793); assay: Displacement of fluorescein-labeled MS226 from recombinant human CBP bromodomain after 1 hr by fluorescence anisotropy assay; in short: as §1
RAW264.7 = assay: Cytotoxicity against mouse RAW264.7 cells assessed as cell viability up to 100 uM after 24 hrs by MTT assay; format: cell-based; conditions: raw264.7, 24 h
In short: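 RAW264.7 macrophages seeded at 1 × 10^4 cells/well, settled 18 h at 37 °C, then exposed to inhibitors up to 100 µM for 24 h. Compounds were predissolved in DMSO and diluted in medium, final DMSO 0.05% (v/v). MTT (4 mg/ml) was added for 4 h at 37 °C, formazan solubilized in DMSO, and absorbance read at 570/630 nm.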

[11] = target: Nucleosome-remodeling factor subunit BPTF (Homo sapiens, UniProt Q12830); assay: Displacement of fluorescein-labeled MS239 from recombinant human BPTF after 1 hr by fluorescence anisotropy assay; in short: as §1
[12] = target: Histone acetyltransferase KAT2B (Homo sapiens, UniProt Q92831); assay: Displacement of fluorescein-labeled MS239 from recombinant human PCAF after 1 hr by fluorescence anisotropy assay; in short: as §1

CREB-binding protein, sequence (Q92793 whole entry): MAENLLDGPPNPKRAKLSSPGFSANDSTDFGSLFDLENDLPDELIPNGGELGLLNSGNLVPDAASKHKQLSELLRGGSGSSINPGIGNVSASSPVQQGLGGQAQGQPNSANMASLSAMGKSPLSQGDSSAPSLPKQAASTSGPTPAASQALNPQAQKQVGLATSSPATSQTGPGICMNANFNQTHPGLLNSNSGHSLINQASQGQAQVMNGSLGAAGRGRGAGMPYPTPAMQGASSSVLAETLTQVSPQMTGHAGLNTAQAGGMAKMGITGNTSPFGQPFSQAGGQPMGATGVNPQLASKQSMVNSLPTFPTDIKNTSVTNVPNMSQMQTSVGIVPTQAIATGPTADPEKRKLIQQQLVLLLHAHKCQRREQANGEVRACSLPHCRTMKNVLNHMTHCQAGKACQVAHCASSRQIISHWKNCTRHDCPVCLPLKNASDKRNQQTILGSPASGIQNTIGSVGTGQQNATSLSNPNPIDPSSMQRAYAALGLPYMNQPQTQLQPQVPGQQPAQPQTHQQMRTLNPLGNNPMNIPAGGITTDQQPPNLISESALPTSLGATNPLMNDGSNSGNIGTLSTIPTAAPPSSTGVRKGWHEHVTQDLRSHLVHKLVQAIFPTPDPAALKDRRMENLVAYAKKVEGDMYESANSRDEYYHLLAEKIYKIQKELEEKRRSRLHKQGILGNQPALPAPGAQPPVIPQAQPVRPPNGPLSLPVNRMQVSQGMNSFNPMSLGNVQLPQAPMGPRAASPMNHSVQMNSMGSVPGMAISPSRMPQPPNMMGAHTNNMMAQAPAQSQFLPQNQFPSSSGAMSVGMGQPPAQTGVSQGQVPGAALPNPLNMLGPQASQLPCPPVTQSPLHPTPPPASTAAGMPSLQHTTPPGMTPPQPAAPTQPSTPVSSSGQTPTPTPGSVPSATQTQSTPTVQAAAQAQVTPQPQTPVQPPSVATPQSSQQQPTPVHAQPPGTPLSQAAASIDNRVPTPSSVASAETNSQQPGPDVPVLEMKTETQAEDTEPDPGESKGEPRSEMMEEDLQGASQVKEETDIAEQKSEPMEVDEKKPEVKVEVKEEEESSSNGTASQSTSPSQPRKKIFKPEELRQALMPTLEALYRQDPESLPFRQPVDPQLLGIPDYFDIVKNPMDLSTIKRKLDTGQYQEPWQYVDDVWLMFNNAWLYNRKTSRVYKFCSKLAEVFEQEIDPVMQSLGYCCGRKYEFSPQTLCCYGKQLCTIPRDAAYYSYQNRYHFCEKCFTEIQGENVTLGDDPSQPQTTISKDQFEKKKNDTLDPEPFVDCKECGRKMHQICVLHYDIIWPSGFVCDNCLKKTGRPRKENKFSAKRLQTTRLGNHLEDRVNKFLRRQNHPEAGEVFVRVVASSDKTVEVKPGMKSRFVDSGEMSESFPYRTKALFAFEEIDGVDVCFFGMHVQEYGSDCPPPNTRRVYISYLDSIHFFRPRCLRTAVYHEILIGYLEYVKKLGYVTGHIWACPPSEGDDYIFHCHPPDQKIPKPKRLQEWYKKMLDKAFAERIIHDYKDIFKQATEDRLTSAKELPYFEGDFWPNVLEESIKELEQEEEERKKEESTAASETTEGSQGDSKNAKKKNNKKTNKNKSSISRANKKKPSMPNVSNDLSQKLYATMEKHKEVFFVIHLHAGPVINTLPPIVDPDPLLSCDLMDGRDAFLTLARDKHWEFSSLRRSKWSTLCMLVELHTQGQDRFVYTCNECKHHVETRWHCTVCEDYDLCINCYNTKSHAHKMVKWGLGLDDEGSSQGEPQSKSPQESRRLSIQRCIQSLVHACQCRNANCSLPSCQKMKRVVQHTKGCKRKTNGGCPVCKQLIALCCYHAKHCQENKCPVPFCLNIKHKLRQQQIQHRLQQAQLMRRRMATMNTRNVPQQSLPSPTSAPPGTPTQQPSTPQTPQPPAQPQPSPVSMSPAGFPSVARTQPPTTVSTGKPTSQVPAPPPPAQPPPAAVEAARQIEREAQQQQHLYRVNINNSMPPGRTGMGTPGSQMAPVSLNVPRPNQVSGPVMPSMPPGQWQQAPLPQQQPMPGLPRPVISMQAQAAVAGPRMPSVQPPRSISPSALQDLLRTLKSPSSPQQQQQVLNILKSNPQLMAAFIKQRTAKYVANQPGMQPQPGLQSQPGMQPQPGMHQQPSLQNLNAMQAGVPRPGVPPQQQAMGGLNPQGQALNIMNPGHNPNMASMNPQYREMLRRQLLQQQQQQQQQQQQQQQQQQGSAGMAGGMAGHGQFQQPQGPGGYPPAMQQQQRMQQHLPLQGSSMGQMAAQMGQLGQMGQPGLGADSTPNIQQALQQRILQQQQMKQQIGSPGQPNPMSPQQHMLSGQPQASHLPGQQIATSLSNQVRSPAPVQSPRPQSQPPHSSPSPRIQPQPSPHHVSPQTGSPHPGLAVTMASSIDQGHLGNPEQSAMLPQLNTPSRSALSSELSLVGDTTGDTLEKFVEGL
SWI/SNF-related matrix-associated actin-dependent regulator of chromatin subfamily A member 4, sequence (P51532 whole entry): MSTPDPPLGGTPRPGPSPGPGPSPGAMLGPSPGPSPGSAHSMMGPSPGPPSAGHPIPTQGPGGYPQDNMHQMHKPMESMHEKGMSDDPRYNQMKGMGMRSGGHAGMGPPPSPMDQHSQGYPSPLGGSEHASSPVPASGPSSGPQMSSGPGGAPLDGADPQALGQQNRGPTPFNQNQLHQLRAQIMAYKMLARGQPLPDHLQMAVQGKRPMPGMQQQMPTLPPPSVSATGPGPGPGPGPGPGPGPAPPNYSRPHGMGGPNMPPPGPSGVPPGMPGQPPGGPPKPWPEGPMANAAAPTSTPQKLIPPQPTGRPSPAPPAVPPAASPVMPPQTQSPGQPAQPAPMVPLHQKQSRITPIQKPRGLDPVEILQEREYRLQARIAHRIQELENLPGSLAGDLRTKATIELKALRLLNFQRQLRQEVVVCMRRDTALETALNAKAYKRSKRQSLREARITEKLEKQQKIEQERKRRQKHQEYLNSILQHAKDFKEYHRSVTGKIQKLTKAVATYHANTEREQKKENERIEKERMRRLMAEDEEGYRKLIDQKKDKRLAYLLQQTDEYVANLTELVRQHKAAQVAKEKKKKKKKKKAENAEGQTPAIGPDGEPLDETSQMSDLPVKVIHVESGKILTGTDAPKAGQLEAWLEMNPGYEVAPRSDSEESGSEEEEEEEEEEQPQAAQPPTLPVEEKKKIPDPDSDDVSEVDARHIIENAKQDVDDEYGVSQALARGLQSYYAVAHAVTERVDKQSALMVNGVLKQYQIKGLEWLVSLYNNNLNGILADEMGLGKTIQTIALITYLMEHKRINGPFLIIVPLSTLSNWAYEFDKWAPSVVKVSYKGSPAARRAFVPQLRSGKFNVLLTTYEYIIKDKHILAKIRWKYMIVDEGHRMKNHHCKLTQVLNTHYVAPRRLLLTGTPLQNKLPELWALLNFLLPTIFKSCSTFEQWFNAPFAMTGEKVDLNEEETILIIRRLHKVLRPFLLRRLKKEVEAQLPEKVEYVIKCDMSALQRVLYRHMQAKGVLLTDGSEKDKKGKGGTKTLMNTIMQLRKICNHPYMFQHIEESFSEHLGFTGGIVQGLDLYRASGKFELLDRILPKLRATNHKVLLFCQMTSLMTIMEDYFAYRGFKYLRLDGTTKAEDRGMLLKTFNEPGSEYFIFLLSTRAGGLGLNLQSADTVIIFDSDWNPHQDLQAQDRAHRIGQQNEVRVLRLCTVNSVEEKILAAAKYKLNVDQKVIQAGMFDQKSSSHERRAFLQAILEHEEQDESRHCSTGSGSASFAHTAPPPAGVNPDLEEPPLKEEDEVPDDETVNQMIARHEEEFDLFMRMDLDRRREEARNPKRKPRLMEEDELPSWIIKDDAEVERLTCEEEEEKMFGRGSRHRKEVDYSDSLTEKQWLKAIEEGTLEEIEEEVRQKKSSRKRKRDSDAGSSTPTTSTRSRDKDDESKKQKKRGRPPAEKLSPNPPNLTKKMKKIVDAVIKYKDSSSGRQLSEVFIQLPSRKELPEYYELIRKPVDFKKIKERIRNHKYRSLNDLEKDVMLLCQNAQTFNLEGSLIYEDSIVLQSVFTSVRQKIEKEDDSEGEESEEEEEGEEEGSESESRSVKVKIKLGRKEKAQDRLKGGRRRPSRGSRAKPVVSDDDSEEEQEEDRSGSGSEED
T4 sequence (Q15059 whole entry): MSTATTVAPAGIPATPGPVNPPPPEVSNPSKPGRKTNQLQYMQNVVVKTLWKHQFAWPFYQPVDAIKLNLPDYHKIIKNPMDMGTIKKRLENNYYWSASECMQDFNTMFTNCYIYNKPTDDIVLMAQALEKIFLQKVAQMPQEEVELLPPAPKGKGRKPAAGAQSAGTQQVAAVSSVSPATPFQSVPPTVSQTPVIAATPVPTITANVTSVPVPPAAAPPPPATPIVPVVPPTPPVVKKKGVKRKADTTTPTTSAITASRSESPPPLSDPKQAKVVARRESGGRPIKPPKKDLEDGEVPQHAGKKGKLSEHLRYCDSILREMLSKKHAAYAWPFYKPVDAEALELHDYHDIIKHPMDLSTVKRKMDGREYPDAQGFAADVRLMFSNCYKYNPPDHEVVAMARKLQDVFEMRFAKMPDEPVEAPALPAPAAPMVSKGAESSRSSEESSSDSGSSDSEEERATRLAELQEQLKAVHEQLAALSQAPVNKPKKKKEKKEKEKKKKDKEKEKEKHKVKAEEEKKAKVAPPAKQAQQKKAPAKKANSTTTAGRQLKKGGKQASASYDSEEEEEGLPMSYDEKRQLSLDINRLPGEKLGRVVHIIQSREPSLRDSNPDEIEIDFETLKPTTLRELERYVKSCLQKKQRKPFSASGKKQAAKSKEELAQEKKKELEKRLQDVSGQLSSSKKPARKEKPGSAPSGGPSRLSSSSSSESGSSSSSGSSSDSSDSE

| Ki ([1]; read-out: Ki) | Ki [2] | SMILES | also measured |
| --- | --- | --- | --- |
| 6.48 µM | 6.59 µM | COc1ccc(NS(=O)(=O)c2ccc(/N=N/c3cc(C)c(O)c(C)c3)cc2)cc1 | – |
| 0.9 µM | 5.92 µM | Cc1cc(/N=N/c2ccc(S(=O)(=O)Nc3cc(Cl)ccn3)cc2)cc(C)c1O | – |
| 1.3 µM | 3.44 µM | Cc1cc(/N=N/c2ccc(S(=O)(=O)Nc3ccc(F)cn3)cc2)cc(C)c1O | – |
| 10.7 µM | 7.14 µM | Cc1cc(/N=N/c2ccc(S(=O)(=O)Nc3ccc(C(F)(F)F)cc3)cc2)cc(C)c1O | – |
| 0.5 µM | 2.23 µM | COc1ccc(NS(=O)(=O)c2ccc(/N=N/c3cc(C)c(O)c(C)c3)cc2)nc1 | – |
| 6.54 µM | 38.7 µM | Cc1cc(/N=N/c2ccc(S(=O)(=O)Nc3ccc(Br)cn3)cc2)cc(C)c1O | – |
| 0.73 µM | 5.84 µM | Cc1cc(/N=N/c2ccc(S(=O)(=O)Nc3ccc(Cl)cn3)cc2)cc(C)c1O | – |
| 9.6 µM | 12.2 µM | Cc1cc(/N=N/c2ccc(S(=O)(=O)Nc3ccc(C(N)=O)cc3)cc2)cc(C)c1O | – |
| 9.45 µM | 6.83 µM | O=S(=O)(Nc1ccccn1)c1ccc(/N=N/c2ccc(O)c(C(F)(F)F)c2)cc1 | – |
| 0.91 µM | 4.3 µM | Cc1cc(/N=N/c2ccc(S(=O)(=O)Nc3ccccn3)cc2)cc(C)c1O | Ki [3]: < 6.56 µM; Ki ([1]; read-out: pKi (converted)): 0.912 µM; inhibition [4]: Dose-dependent effect; IC50 [5]: 16 µM; inhibition [6]: Dose-dependent effect; IC50 [7]: 46.3 µM; Ki [8]: 3.54 µM; Ki [9]: 1.64 µM; Ki [10]: 2.48 µM; Ki (CREB-binding protein): 7.15 µM; Activity (RAW264.7): Non-toxic |
| 6.13 µM | 7.77 µM | Cc1cc(/N=N/c2ccc(S(=O)(=O)Nc3cccc(C(F)(F)F)c3)cc2)cc(C)c1O | – |
| 2.79 µM | 4.48 µM | Cc1cc(/N=N/c2ccc(S(=O)(=O)Nc3ccccn3)cc2)cc(Br)c1O | – |
| 7.89 µM | 7.12 µM | Cc1cc(/N=N/c2ccc(S(=O)(=O)N(C)c3ccccn3)cc2)cc(C)c1O | – |
| > 100 µM | > 100 µM | Cc1cc(/N=N/c2ccc(S(=O)(=O)NCc3ccc(C(F)(F)F)cc3)cc2)cc(C)c1O | – |
| 0.32 µM | 1.38 µM | Cc1cc(/N=N/c2ccc(S(=O)(=O)Nc3ccc(C(=O)O)cn3)cc2)cc(C)c1O | – |
| 1.84 µM | 8.87 µM | Cc1cc(/N=N/c2ccc(S(=O)(=O)Nc3ccc(F)cc3)cc2)cc(C)c1O | – |

The remaining lines, values behind:

| SMILES | Ki ([1]; read-out: Ki) | Ki [2] | also measured |
| --- | --- | --- | --- |
| Cc1cc(/N=N/c2ccc(S(=O)(=O)Nc3ccccn3)cc2)cc(O)c1O | 2.39 µM | 3.27 µM | – |
| O=S(=O)(Nc1ccccn1)c1ccc(/N=N/c2ccc(O)c(O)c2)cc1 | 4.59 µM | 3.91 µM | – |
| Cc1cc(/N=N/c2ccc(S(=O)(=O)Nc3ccccn3)cc2)nc(C)c1O | 2.31 µM | 24.6 µM | – |
| O=S(=O)(Nc1ccccn1)c1ccc(/N=N/c2ccc(O)c(Br)c2)cc1 | 4.67 µM | 4.69 µM | – |
| COc1cc(/N=N/c2cc(C)c(O)c(C)c2)ccc1S(=O)(=O)Nc1ccccn1 | 3.13 µM | 7.77 µM | – |
| Cc1cc(/N=N/c2ccc(S(=O)(=O)Nc3ccccn3)cc2)cc(Cl)c1O | 1.4 µM | 4.81 µM | – |
| CC(=O)Nc1c(C)cc(/N=N/c2ccc(S(=O)(=O)Nc3ccccn3)cc2)cc1C | – | – | inhibition [1]: inactive; inhibition [2]: inactive |
| O=S(=O)(Nc1ccccn1)c1ccc(/N=N/c2ccc(O)c3ccccc23)cc1 | – | – | inhibition [1]: Active |
| O=S(=O)(Nc1ccccn1)c1ccc(/N=N/c2ccc(O)c3c2NCCC3)cc1 | – | – | inhibition [1]: Active |
| COc1c(C)cc(/N=N/c2ccc(S(=O)(=O)Nc3ccccn3)cc2)cc1C | – | – | inhibition [1]: inactive; inhibition [2]: inactive |
| Cc1cc(/N=N/c2ccc(S(=O)(=O)Nc3ccccn3)cc2)ccc1O | 6.43 µM | 8.2 µM | – |
| Cc1nc(/N=N/c2ccc(S(=O)(=O)Nc3ccccn3)cc2)c(CO)c(CN)c1O | – | – | inhibition [1]: inactive |
| Cc1cc(/N=N/c2ccc(S(=O)(=O)Nc3ccccn3)cc2)c(N)c(Cl)c1O | – | – | Ki [11]: 1.62 µM; Ki [3]: < 6.56 µM; inhibition [4]: Dose-dependent effect; IC50 [5]: 3.8 µM; inhibition [6]: Dose-dependent effect; IC50 [7]: 3.4 µM; Ki [8]: < 1.43 µM; Ki [9]: 0.24 µM; Ki [10]: 0.32 µM; Ki [12]: < 3.34 µM; Ki (CREB-binding protein): 5.59 µM; Activity (RAW264.7): Non-toxic |
| CC1(C)Cc2c(/N=N/c3ccc(S(=O)(=O)Nc4ccccn4)cc3)ccc(O)c2O1 | – | – | inhibition [1]: Active |
| Cc1cc(C)c(S(=O)(=O)O)cc1/N=N/c1cc(C)c(O)c(C)c1 | 4.92 µM | 6.37 µM | – |
| COc1cc(/N=N/c2ccc(S(=O)(=O)Nc3ccccn3)cc2)c(N)cc1O | 1.28 µM | 5.39 µM | – |
| O=S(=O)(Nc1ccccn1)c1ccc(/N=N/c2ccc(O)c(Cl)c2)cc1 | 1.3 µM | 6.16 µM | – |
| O=S(=O)(Nc1ccccn1)c1ccc(/N=N/c2cc(Br)c(O)c(Br)c2)cc1 | 0.52 µM | 4.29 µM | – |
| O=S(=O)(Nc1ccccn1)c1ccc(/N=N/c2ccc(O)c3c2CCCC3)cc1 | – | – | inhibition [1]: Active |
| Cc1nc(/N=N/c2ccc(S(=O)(=O)Nc3ccccn3)cc2)c(CO)c(C)c1O | – | – | inhibition [1]: inactive |
| O=S(=O)(Nc1ccccn1)c1ccc(/N=N/c2cc(Cl)c(O)c(Cl)c2)cc1 | 1.27 µM | 4.89 µM | – |
| Cc1nc(/N=N/c2ccc(S(=O)(=O)Nc3ccccn3)cc2)c(CO)c(C=O)c1O | – | – | inhibition [1]: inactive |
| Cc1cc(/N=N/c2cc(S(=O)(=O)O)c(C)cc2C)c(N)cc1O [ISCHEMIN] | 10.8 µM | 19.7 µM | – |
| Cc1cc(/N=N/c2ccc(S(=O)(=O)Nc3ccccn3)cc2)c(N)cc1O | – | – | Ki [11]: 6.06 µM; Ki [3]: 7.97 µM; inhibition [4]: Dose-dependent effect; IC50 [5]: 4.9 µM; inhibition [6]: Dose-dependent effect; IC50 [7]: 3.8 µM; Ki [8]: 2.72 µM; Ki [9]: 0.1 µM; Ki [10]: 0.14 µM; Ki [12]: 5.52 µM; Ki (CREB-binding protein): 2.18 µM; Activity (RAW264.7): Non-toxic |
| CC(C)c1cc(/N=N/c2ccc(S(=O)(=O)Nc3ccccn3)cc2)cc(C(C)C)c1O | – | – | inhibition [1]: inactive; inhibition [2]: inactive |
| Cc1nc(/N=N/c2ccc(S(=O)(=O)Nc3ccccn3)cc2)c(C)c(C)c1O | 6.02 µM | 9.1 µM | – |
| Cc1cc(/N=N/c2cccc(S(=O)(=O)Nc3ccccn3)c2)cc(C)c1O | 5.97 µM | 40.4 µM | – |
| CC(C)(C)c1cc(/N=N/c2ccc(S(=O)(=O)Nc3ccccn3)cc2)cc(C(C)(C)C)c1O | – | – | inhibition [1]: inactive; inhibition [2]: inactive |

From ChEMBL document CHEMBL3085768, “Structure-guided design of potent diazobenzene inhibitors for the BET bromodomains” (J Med Chem, 2013)
